From ChEMBL document CHEMBL1208767, “Synthesis and structure-activity relationship of N-(3-azabicyclo[3.1.0]hex-6-ylmethyl)-5-(2-pyridinyl)-1,3-thiazol-2-amines derivatives as NPY Y5 antagonists” (Bioorg Med Chem Lett, 2010) come the findings set out here.

Values after ≈ are worked out from the molar mass of the structure shown.

For series [1], the target named is T1, Neuropeptide Y receptor type 5 (Homo sapiens, UniProt Q15761).
T1 sequence (Q15761 whole entry): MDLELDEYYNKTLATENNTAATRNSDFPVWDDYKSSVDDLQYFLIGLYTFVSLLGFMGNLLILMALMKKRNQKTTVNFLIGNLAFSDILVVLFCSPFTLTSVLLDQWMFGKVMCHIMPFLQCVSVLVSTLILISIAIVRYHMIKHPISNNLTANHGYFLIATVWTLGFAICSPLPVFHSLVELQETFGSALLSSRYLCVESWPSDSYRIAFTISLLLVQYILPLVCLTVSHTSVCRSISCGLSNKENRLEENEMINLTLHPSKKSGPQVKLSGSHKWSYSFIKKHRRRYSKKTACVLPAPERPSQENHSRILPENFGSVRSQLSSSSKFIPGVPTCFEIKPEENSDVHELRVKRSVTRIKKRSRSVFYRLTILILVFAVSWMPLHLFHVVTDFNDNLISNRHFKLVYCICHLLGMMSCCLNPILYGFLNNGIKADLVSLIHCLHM
The series can be described thus: Antagonist activity at human NPY Y5 receptor expressed in HEK293 cells assessed as inhibition of calcium level by FLIPR assay. The format is functional, cell-based. An outline of the steps: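 Functional antagonism measured at the human Y5 receptor stably expressed in HEK293 cells, by FLIPR calcium read-out in 384-well format. Results expressed as fpKi. At least two replicates; each determination within 0.3 log units of the mean.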

The next series addresses T2, Cytochrome P450 1A2 (Homo sapiens, UniProt P05177).
T2 sequence (P05177 whole entry): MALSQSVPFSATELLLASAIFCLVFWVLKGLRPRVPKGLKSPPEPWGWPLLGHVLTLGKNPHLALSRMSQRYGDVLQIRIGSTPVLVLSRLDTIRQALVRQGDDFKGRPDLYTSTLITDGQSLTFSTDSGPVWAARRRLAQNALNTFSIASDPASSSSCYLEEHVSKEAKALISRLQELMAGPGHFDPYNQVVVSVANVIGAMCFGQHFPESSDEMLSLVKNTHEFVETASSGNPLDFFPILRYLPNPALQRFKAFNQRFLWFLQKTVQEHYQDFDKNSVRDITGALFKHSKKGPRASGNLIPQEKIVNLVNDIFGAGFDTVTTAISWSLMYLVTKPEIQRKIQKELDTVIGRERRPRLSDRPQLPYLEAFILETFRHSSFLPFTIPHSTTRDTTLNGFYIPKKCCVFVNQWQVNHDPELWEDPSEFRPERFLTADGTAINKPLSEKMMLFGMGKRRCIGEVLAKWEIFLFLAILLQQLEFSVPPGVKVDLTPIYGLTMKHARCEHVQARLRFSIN
In words: Inhibition of CYP1A2. Type of series: ADME.

In another series the target is Cytochrome P450 2C19 (Homo sapiens, UniProt P33261). In words: Inhibition of CYP2C19. Type of series: ADME.
A short description of series [2]: Solubility of the compound by high throughput chemiluminescent nitrogen detection method. The format is physicochemical.
The next series addresses Cytochrome P450 2C9 (Homo sapiens, UniProt P11712). In words: Inhibition of CYP2C9. Type of series: ADME.
For a further series, the target named is Cytochrome P450 3A4 (Homo sapiens, UniProt P08684). In words: Inhibition of CYP3A4. Type of series: ADME.
Series [3] is described as follows: Blood clearance in rat at 0.5 mg/kg, iv and 1 mg/kg, po by cassette dosing. The format is ADME, organism-based. In outline:
(§1)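 Rats dosed at 0.5 mg/kg iv and 1 mg/kg po.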

Series [4] is described as follows: Ratio of drug level in brain to blood in rat at 0.5 mg/kg, iv after 1 hr by cassette dosing. Type of series: ADME, organism-based. Also noted: dose 0.5 mg/kg, route intravenous. The following applies: read-out: BBR. In outline:
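Rats dosed at 0.5 mg/kg iv; brain and blood levels taken 1 h after iv dosing.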

Series [5] is described as follows: Oral bioavailability in rat at 1 mg/kg, po by cassette dosing. The format is ADME, organism-based. The following applies: in vivo. In outline:
as §1

Another series deals with Rattus norvegicus. In words: Whole blood binding in rat at 0.5 mg/kg, iv and 1 mg/kg, po by equilibrium dialysis assay. Type of series: ADME, organism-based. To be noted: in vivo. For orientation: In equilibrium dialysis only unbound substance equilibrates across the membrane.
The target in series [6] is Voltage-gated inwardly rectifying potassium channel KCNH2 (Homo sapiens, UniProt Q12809). The series can be described thus: Inhibition of human ERG.
Series [7] has as its target T3, Neuropeptide Y receptor type 1 (Homo sapiens, UniProt P25929).
T3 sequence (P25929 whole entry): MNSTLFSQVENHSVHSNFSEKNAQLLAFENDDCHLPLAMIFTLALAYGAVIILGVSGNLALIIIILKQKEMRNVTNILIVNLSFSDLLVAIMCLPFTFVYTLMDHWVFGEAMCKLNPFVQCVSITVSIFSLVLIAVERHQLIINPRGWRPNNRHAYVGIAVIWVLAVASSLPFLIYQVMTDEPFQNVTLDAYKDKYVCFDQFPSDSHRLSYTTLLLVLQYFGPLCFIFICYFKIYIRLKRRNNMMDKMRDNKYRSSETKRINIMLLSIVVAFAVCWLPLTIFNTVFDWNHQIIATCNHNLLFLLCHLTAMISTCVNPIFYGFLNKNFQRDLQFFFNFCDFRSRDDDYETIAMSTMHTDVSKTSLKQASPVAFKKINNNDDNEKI
In words: Antagonist activity at human NPY Y1 receptor expressed in HEK293 cells assessed as inhibition of calcium level by FLIPR assay. Type of series: functional, cell-based.

For series [8], the target named is T4, Neuropeptide Y receptor type 2 (Homo sapiens, UniProt P49146).
T4 sequence (P49146 whole entry): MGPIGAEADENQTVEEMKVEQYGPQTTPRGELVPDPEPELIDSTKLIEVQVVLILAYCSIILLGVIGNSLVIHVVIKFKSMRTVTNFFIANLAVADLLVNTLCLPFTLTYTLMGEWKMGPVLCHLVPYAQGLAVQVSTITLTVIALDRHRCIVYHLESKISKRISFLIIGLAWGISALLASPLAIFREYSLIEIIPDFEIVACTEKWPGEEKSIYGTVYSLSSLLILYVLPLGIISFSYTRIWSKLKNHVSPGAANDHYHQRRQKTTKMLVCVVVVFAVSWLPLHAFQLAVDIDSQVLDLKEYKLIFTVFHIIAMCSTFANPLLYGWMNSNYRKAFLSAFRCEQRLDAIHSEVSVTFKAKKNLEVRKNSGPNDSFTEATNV
In words: Antagonist activity at human NPY Y2 receptor expressed in HEK293 cells assessed as inhibition of calcium level by FLIPR assay. The format is functional, cell-based.

Cytochrome P450 2C19, sequence (P33261 whole entry): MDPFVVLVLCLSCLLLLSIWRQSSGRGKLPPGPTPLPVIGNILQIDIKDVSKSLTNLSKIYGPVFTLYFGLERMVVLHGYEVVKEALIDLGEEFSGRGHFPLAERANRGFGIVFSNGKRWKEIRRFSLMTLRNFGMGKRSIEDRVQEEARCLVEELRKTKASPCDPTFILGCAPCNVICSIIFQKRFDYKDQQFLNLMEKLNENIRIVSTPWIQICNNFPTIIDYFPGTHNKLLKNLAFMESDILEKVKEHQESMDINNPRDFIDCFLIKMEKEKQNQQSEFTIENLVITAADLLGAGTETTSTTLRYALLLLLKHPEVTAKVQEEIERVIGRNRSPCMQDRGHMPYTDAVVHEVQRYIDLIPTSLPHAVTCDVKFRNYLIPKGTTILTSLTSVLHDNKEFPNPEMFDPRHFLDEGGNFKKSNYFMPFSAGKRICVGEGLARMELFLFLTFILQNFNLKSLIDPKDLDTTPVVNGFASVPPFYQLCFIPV
Cytochrome P450 3A4, sequence (P08684 whole entry): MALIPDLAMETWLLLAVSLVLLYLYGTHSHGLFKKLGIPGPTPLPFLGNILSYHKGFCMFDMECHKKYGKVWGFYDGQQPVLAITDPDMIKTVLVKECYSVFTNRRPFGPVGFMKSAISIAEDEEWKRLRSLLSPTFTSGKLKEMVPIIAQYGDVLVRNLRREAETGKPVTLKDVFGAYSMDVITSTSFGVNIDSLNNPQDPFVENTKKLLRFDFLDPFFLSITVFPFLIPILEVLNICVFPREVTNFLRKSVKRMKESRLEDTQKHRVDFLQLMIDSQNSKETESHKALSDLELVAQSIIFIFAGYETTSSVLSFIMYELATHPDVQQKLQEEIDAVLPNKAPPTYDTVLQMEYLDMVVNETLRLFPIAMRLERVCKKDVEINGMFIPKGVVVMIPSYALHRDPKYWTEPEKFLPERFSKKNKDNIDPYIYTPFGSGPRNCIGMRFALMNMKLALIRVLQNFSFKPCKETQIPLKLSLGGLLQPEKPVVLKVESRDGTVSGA
Cytochrome P450 2C9, sequence (P11712 whole entry): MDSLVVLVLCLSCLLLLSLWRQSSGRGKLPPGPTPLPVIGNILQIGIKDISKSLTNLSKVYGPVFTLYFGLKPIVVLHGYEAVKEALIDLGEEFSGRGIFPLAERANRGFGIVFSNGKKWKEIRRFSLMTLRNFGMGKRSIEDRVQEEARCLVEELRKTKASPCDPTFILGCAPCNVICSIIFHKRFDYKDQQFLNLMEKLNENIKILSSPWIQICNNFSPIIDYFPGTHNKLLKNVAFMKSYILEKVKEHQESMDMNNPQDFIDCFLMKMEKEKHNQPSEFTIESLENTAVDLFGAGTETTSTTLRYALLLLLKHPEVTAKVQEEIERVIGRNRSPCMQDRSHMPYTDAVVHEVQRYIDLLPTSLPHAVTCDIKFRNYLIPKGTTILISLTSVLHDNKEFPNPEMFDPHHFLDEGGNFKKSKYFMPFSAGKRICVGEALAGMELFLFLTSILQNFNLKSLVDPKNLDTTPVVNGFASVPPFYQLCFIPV
Voltage-gated inwardly rectifying potassium channel KCNH2, sequence (Q12809 whole entry): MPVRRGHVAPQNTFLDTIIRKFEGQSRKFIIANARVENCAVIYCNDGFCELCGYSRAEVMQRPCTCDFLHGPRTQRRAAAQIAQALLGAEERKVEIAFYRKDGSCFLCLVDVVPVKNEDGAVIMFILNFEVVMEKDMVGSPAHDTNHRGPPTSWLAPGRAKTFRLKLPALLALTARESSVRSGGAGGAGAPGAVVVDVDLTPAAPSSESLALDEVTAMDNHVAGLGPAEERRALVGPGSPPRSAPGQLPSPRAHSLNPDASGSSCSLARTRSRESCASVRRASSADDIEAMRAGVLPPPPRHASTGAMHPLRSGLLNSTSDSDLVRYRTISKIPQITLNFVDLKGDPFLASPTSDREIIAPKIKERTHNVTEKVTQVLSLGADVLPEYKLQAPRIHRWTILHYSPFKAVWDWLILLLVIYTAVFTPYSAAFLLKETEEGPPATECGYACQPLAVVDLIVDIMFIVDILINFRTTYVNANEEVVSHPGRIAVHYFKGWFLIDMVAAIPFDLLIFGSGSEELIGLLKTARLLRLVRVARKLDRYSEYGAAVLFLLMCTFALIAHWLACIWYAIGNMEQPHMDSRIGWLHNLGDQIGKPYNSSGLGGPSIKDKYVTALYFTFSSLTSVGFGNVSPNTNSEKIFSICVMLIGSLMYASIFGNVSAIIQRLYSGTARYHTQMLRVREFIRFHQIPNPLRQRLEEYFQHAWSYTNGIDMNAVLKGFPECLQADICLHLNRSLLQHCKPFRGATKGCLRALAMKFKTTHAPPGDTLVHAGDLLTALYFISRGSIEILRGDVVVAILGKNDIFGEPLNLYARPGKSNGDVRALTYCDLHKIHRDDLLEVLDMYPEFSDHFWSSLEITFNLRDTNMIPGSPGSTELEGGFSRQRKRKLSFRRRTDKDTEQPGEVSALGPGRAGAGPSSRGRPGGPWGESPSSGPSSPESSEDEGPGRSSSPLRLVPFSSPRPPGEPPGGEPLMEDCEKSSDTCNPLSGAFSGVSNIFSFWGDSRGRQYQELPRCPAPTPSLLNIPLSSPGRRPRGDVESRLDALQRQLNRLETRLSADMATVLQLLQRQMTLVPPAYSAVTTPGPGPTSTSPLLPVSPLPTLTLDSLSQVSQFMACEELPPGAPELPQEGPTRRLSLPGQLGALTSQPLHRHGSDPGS

A word on the Ki: it is a measure of affinity in units of concentration, obtained from inhibition or displacement. Consider `O=C(c1ccncc1)N1C[C@@H]2[C@H](CNc3nc(-c4ccccn4)cs3)[C@@H]2C1`, for which the Ki in [1] was 50.1 nM.
On the same count and under the same terms, in the case of `CC(=O)N1C[C@@H]2[C@H](CNc3nc(-c4ccccn4)cs3)[C@@H]2C1` it was 2510 nM.
In general, IC50 refers to the midpoint of a concentration-inhibition curve. A low value points to greater potency in that assay. Usually solubility stands for the concentration that dissolves in the medium under given conditions. High values mean much dissolved substance, low ones little dissolved substance. A word on the bioavailability: it is dose-corrected exposure relative to a reference, in per cent. A high value points to good availability. Take `CC(C)C(=O)N1C[C@@H]2[C@H](CNc3nc(-c4ccccn4)cs3)[C@@H]2C1`: the Ki in series [1] was 2.51 nM. In addition, the IC50 against Cytochrome P450 1A2, on Cytochrome P450 2C19, against Cytochrome P450 2C9 and against Cytochrome P450 3A4 was not below 7 µM throughout. For the same molecule, in series [2], the solubility was found to be 120 µg/mL (≈ 350 µM). Besides, in [3], the clearance was found to be 137 mL/min/kg. Moreover, the Kp at 1 h in series [4] turned out to be 0.7. The molecule also came in with a bioavailability in series [5] of 6%.
Consider `O=C(c1ccccc1)N1C[C@@H]2[C@@H](CNc3nc(-c4ccccn4)cs3)[C@@H]2C1`, for which the Ki in series [1] is 12.6 nM.
Same read-out and setting: in the case of `O=C(c1ccccc1)N1C[C@@H]2[C@H](CNc3nc(-c4ccccn4)cs3)[C@@H]2C1` it was 2.51 nM.
For `O=C(c1cccc(F)c1)N1C[C@@H]2[C@H](CNc3nc(-c4ccccn4)cs3)[C@@H]2C1`, the Ki in series [1] is 1 nM.
The same measure, in the same setting: then `O=C(c1cc(F)cc(F)c1)N1C[C@@H]2[C@H](CNc3nc(-c4ccccn4)cs3)[C@@H]2C1`, with 1.58 nM.
For the molecule `O=C(c1cccnc1)N1C[C@@H]2[C@H](CNc3nc(-c4ccccn4)cs3)[C@@H]2C1`, in [1], the inhibition constant Ki is 5.01 nM.
Still for that read-out and setting: in the case of `O=C(Cc1ccccc1)N1C[C@@H]2[C@@H](CNc3nc(-c4ccccn4)cs3)[C@@H]2C1` it was 1 nM; in that of `O=C(Cc1ccccc1)N1C[C@@H]2[C@H](CNc3nc(-c4ccccn4)cs3)[C@@H]2C1`, 1 nM; in that of `CC(C(=O)N1C[C@@H]2[C@H](CNc3nc(-c4ccccn4)cs3)[C@@H]2C1)c1ccccc1` (stereo partly drawn), 0.398 nM.
On the same count and under the same terms, in the case of `O=C(N1C[C@@H]2[C@H](CNc3nc(-c4ccccn4)cs3)[C@@H]2C1)C1(c2ccccc2)CC1` it was 0.794 nM.
Same read-out and setting: in the case of `O=C(CCc1ccccc1)N1C[C@@H]2[C@@H](CNc3nc(-c4ccccn4)cs3)[C@@H]2C1` it was 6.31 nM; in that of `O=C(CCc1ccccc1)N1C[C@@H]2[C@H](CNc3nc(-c4ccccn4)cs3)[C@@H]2C1`, 0.631 nM; in that of `CC(C(=O)N1C[C@@H]2[C@H](CNc3nc(-c4ccccn4)cs3)[C@@H]2C1)C(C)c1ccccc1` (stereo partly drawn), 5.01 nM.
Consider `O=C([C@H]1C[C@@H]1c1ccccc1)N1C[C@@H]2[C@H](CNc3nc(-c4ccccn4)cs3)[C@@H]2C1`, for which the Ki in series [1] was 0.794 nM.
Turning to `O=C(C1CCOC1)N1C[C@@H]2[C@H](CNc3nc(-c4ccccn4)cs3)[C@@H]2C1` (stereo partly drawn), in series [1], the inhibition constant (Ki) is 7.94 nM. For the same molecule, the IC50 against Cytochrome P450 1A2 was more than 10 µM; against Cytochrome P450 2C19 it was more than 10 µM; at Cytochrome P450 2C9, more than 10 µM; in [6] it was 2000 nM; on Cytochrome P450 3A4, more than 10 µM. The molecule also returned an Activity with Rattus norvegicus of 74%. The molecule further came in with a clearance in series [3] of 98 mL/min/kg. The Kp at 1 h in series [4] is less than 0.5. The molecule further showed a bioavailability in series [5] of 15%.
With `O=C(C1CCCO1)N1C[C@@H]2[C@H](CNc3nc(-c4ccccn4)cs3)[C@@H]2C1` (stereo partly drawn), in series [1], the Ki is 5.01 nM.
Still for that read-out and setting: in the case of `O=C(C1CCOCC1)N1C[C@@H]2[C@H](CNc3nc(-c4ccccn4)cs3)[C@@H]2C1` it was 31.6 nM; in that of `c1ccc(-c2csc(NC[C@H]3[C@@H]4CNC[C@@H]43)n2)nc1`, 1000 nM; in that of `CC(C)CN1C[C@@H]2[C@H](CNc3nc(-c4ccccn4)cs3)[C@@H]2C1`, 3.98 nM.
As for `c1ccc(CN2C[C@@H]3[C@H](CNc4nc(-c5ccccn5)cs4)[C@@H]3C2)cc1`, the Ki in [1] was 1.58 nM.
Still for that read-out and setting: then `Cc1cc(C)cc(CN2C[C@@H]3[C@H](CNc4nc(-c5ccccn5)cs4)[C@@H]3C2)c1`, with 3.98 nM.
Still for that read-out and setting: in the case of `Fc1cc(F)cc(CN2C[C@@H]3[C@H](CNc4nc(-c5ccccn5)cs4)[C@@H]3C2)c1` it was 0.631 nM.
As for `CC(c1ccccc1)N1C[C@@H]2[C@H](CNc3nc(-c4ccccn4)cs3)[C@@H]2C1` (stereo partly drawn), the Ki in [1] is 1.26 nM.
As to `FC(F)(F)c1ccc(Nc2nc(-c3ccccn3)cs2)cc1`, the Ki in [7] is more than 31.6 µM; in series [1], 15.8 nM; in series [8] it was more than 31.6 µM. The molecule also displayed an IC50 on Cytochrome P450 1A2 of less than 0.1 µM. The Kp at 1 h in [4] was found to be 4.2. In series [5], this molecule returned a bioavailability of 30%.
